Here are results for 16 compounds from PubChem BioAssay.

The structures appear in SMILES notation. Calls of active or inactive are those of the source.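 Rule for the calls, unless noted: active = viability at or below 10% of carrier control in both of two separate runs; inconclusive = viability at or below 10% in only one of the two runs; inactive = the rest.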

The nature of experiment [1]: Her2 expression decrease, cell viability multiplex – SKBR3 breast tumor cells, AlphaScreen, ATP viability, primary screen (AID 461;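 active = Her2 level under about 52% in both replicate screens, with viability over 70% of control, limit read from the data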;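 for Her2 level: lower value means less Her2 protein in the cells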;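 for viability: percent of carrier control wells set as 100% viability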). Conditions: SKBR3 Her2 protein level, 18-24 h, measured here: SKBR3 viability, ATP luminescence, at 10 µM.
Experiment [2] concerns the target Receptor tyrosine-protein kinase erbB-2 (Homo sapiens) (UniProt P04626). Described as above. Conditions: 18-24 h, at 10 µM, stronger effect = lower value.
Experiment [3] in a line: reduced viability of SK-BR-3 breast cancer cells – cell-based, 24 h, human, pilot screen (AID 572).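 Note: compound exposure lasted between 18 and 24 h rather than exactly 24 h; 100% = carrier-treated control wells.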 To be noted: SK-BR-3 viability, CellTiter-Glo luminescence, at 10 µM, stronger effect = lower value.
Experiment [4] can be described thus: HUVEC growth inhibition – cell-based, human, primary screen (AID 575;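 active = viability at or below 30% in both replicate assays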;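 note: 100% = median of untreated cell wells with 0.1% DMSO on each plate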). Conditions: HUVEC proliferation, CellTiter-Glo luminescence, 72 h; at 10 µM; stronger effect = lower value. The procedure, abridged:
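material = primary HUVEC, no more than 12 passages | input = 1250 cells per well | controls = vehicle and MePR control wells | measured by = CTG luminescence | times = 72 h compound incubation | format = collagen-coated 384-well format | read-out = % viability vs DMSO wells | doses = single 10 µM dose, 0.1% DMSO, from 5x medium stock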

A short description of experiment [5]: H69AR cell proliferation blockers – human, duplicate replicates, primary screen (AID 580;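 active = viability at or under a set limit in both replicates, limit being median viability minus 3 SD, cut at about 48% in these data, passing the limit was not always enough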;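 note: 100% = mean luminescence of untreated wells and 0% = no signal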). To be noted: H69AR lung tumor cells viability, ATP luminescence, 72 h; at 10 µM; stronger effect = lower value.
Experiment [6] is described as follows: MRP1 drug-resistance reversers in H69AR cells – cell-based, doxorubicin co-treatment, pilot screen (AID 601;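 active = viability loss from added drug above about 55%, and viability with drug at most 40%, in both replicates, limit read from the data, passing the limit was not always enough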). To be noted: CellTiter-Glo, 72 h, at 10 µM; for differential viability (reversal): stronger effect = higher value.
The nature of experiment [7]: yeast transport mutant growth inhibition pilot in 384-well plates, post-Golgi transport modulator project (AID 636; in the data active = inhibition above about 31%). To be noted: absorbance 615 nm, about 18 h, stronger effect = higher value.
Experiment [8] in a line: growth suppression of yeast trafficking mutant, preliminary HTS, modulators of trafficking downstream of Golgi apparatus project, 1536-format plate, OD 615 nm (AID 637; in the data active = inhibition above about 30%). To be noted: yeast transport mutant growth, absorbance 615 nm, 18 h; stronger effect = higher value.
Where [9] appears, read: H69AR cells + 2 uM doxorubicin, measured here: viability with 2 uM doxorubicin, stronger effect = lower value.
[10] abbreviates: H69AR cells, compound alone cytotoxicity.

Sequence of Receptor tyrosine-protein kinase erbB-2 (Homo sapiens) (P04626 whole entry, looked up): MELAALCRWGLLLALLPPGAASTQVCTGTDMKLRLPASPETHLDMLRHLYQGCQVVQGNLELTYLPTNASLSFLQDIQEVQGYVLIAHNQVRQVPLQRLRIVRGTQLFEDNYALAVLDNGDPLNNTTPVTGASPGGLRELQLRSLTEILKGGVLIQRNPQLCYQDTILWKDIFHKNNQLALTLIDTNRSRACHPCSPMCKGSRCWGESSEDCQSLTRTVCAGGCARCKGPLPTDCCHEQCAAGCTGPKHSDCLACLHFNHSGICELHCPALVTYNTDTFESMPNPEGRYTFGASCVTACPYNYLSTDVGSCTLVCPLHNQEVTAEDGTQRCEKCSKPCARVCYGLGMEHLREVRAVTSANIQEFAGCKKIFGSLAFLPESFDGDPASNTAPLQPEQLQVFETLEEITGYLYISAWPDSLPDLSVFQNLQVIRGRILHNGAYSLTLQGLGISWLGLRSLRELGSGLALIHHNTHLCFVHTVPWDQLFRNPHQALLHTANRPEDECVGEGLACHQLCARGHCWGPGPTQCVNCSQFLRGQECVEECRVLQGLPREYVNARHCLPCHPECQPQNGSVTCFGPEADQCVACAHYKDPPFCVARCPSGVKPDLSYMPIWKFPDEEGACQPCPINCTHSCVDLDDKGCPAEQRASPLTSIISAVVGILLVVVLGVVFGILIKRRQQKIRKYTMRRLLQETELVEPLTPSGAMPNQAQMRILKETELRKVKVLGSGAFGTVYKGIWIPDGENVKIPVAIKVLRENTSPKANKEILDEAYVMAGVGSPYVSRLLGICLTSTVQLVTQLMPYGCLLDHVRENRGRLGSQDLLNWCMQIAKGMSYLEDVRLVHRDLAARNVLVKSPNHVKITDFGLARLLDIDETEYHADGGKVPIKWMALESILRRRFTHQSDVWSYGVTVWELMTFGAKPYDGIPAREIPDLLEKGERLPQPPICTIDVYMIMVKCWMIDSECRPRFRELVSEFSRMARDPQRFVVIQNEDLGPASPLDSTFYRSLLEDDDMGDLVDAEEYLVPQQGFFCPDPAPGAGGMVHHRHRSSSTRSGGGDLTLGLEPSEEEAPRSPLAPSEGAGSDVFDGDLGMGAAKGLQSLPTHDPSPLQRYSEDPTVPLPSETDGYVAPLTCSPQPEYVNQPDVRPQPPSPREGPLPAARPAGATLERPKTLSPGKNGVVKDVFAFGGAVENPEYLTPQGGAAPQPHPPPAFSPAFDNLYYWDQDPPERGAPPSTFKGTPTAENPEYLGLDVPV

For the compound `Cc1ccc(C2Nc3ccccc3-c3nc4ccccc4n32)o1` (stereo not given), the viability in experiment [1] is 97%; in experiment [3], 97% (inactive); in experiment [4], 54.4% (inactive); in experiment [5] it was 38.3% (active); in experiment [6] (setting [9]), 56.4%; in experiment [6] (setting [10]), 38.3%. Also, the Her2 level in experiment [2] is 89.5% (inactive). Further, the differential viability (reversal) in experiment [6] (H69AR cells + 2 uM doxorubicin) was -18.1% (inactive). The values for the inhibition in experiment [7] and in experiment [8] were -1.37% (inactive) and 4.44% (inactive), respectively.

For the compound `Cc1cc(OCC(=O)N2CCOCC2)cc2oc(=O)c3ccccc3c12`, the viability is 108% in experiment [1]; 108% (inactive) in experiment [3]; 109% (inactive) in experiment [4]; 85.1% (inactive) in experiment [5]; 85.9% in experiment [6] (setting [9]); 85.1% in experiment [6] (setting [10]). Besides, the Her2 level in experiment [2] is 100% (inactive). For the same compound, the differential viability (reversal) in experiment [6] (H69AR cells + 2 uM doxorubicin) is -0.74% (inactive). Also, the inhibition in experiment [7] was 0.39% (inactive); in experiment [8], -10.8% (inactive).

Consider `Fc1ccccc1-c1nc(-c2ccccc2)no1`, for which the viability in experiment [1] was 85.5%; in experiment [3], 85.5% (inactive); in experiment [4], 81.4% (inactive); in experiment [5] it was 111% (inactive); in experiment [6] (setting [9]), 90.9%; in experiment [6] (setting [10]), 111%. In addition, the Her2 level in experiment [2] was 69% (inactive). Further, the differential viability (reversal) in experiment [6] (H69AR cells + 2 uM doxorubicin) is 19.6% (inactive). Also, the inhibition in experiment [7] was 1.05% (inactive); in experiment [8], -3.87% (inactive).

Regarding `NC(=O)c1c(NC(=O)CN2CCCC2)sc2c1CCCC2`, the viability in experiment [1] is 104%; in experiment [3], 104% (inactive); in experiment [4], 95.9% (inactive); in experiment [5] it was 91.3% (inactive); in experiment [6] (setting [9]), 86.6%; in experiment [6] (setting [10]) it was 91.3%. The Her2 level in experiment [2] is 114% (inactive). In experiment [6] (H69AR cells + 2 uM doxorubicin), the differential viability (reversal) is 4.73% (inactive). Also, the inhibition in experiment [7] is -0.8% (inactive); in experiment [8], -5.57% (inactive).

Turning to `CCOc1ccccc1C(=O)NCCC(=O)O`, the viability was 95% in experiment [1]; 95% (inactive) in experiment [3]; 111% (inactive) in experiment [4]; 96.4% (inactive) in experiment [5]; 95.1% in experiment [6] (setting [9]); 96.4% in experiment [6] (setting [10]). In addition, the Her2 level in experiment [2] is 112% (inactive). Besides, the differential viability (reversal) in experiment [6] (H69AR cells + 2 uM doxorubicin) was 1.32% (inactive). The inhibition in experiment [7] is -0.66% (inactive); in experiment [8] it was 11.3% (inactive).

As for `COc1cc2c(C)nc(C)c(C#N)c2cc1OC`, the viability in experiment [1] is 111%; in experiment [3], 111% (inactive); in experiment [4] it was 66.4% (inactive); in experiment [5] it was 86.6% (inactive); in experiment [6] (setting [9]), 76.5%; in experiment [6] (setting [10]), 86.6%. Moreover, the Her2 level in experiment [2] was 93.5% (inactive). The differential viability (reversal) in experiment [6] (H69AR cells + 2 uM doxorubicin) was 10.1% (inactive). The inhibition in experiment [7] was -6% (inactive); in experiment [8], -2.74% (inactive).

Regarding `O=C1CCc2nc3sc4c(c3c(=O)n2N1)CCCC4`, the viability in experiment [1] was 86.5%; in experiment [3] it was 86.5% (inactive); in experiment [4], 85.9% (inactive); in experiment [5], 91.3% (inactive); in experiment [6] (setting [9]) it was 90.2%; in experiment [6] (setting [10]), 91.3%. For the same compound, the Her2 level in experiment [2] was 100% (inactive). The differential viability (reversal) in experiment [6] (H69AR cells + 2 uM doxorubicin) is 1.12% (inactive). The inhibition in experiment [7] was -1.05% (inactive); in experiment [8], -7.14% (inactive).

With `C=C(C)Cn1c(SCC)nc2ccccc2c1=O`, the viability in experiment [1] was 93%; in experiment [3], 93% (inactive); in experiment [4] it was 104% (inactive); in experiment [5] it was 85.6% (inactive); in experiment [6] (setting [9]), 88.6%; in experiment [6] (setting [10]), 85.6%. For the same compound, the Her2 level in experiment [2] was 97.5% (inactive). The differential viability (reversal) in experiment [6] (H69AR cells + 2 uM doxorubicin) was -3% (inactive). Moreover, the inhibition in experiment [7] is -5.39% (inactive); in experiment [8], -3.27% (inactive).

As for `Cc1ccc(-n2c(=O)[nH]c3c(C(N)=O)nc(CC(C)C)nc32)cc1`, the viability in experiment [1] was 105%; in experiment [3] it was 105% (inactive); in experiment [4] it was 89% (inactive); in experiment [5] it was 72.6% (inactive); in experiment [6] (setting [9]), 91.2%; in experiment [6] (setting [10]) it was 72.6%. The Her2 level in experiment [2] was 106% (inactive). For the same compound, the differential viability (reversal) in experiment [6] (H69AR cells + 2 uM doxorubicin) is -18.6% (inactive). Also, the inhibition in experiment [7] is -2.76% (inactive); in experiment [8], 5.57% (inactive).

As to `CC(C)(C)Nc1nc(OCC(F)(F)F)nc(OCC(F)(F)F)n1`, the viability in experiment [1] is 108%; in experiment [3], 108% (inactive); in experiment [4] it was 98.8% (inactive); in experiment [5] it was 89.1% (inactive); in experiment [6] (setting [9]), 90.1%; in experiment [6] (setting [10]) it was 89.1%. In experiment [2], the Her2 level was 89% (inactive). The differential viability (reversal) in experiment [6] (H69AR cells + 2 uM doxorubicin) is -0.98% (inactive). For the same compound, the figures for the inhibition in experiment [7] and in experiment [8] were -5.26% (inactive) and -10.6% (inactive), respectively.

For the compound `Fc1ccccc1C(c1nnnn1Cc1ccc2c(c1)OCO2)N1CCN(Cc2ccccc2)CC1` (stereo not given), the viability is 121% in experiment [1]; 121% (inactive) in experiment [3]; 69.6% (inactive) in experiment [4]; 89.3% (inactive) in experiment [5]; 96.9% in experiment [6] (setting [9]); 89.3% in experiment [6] (setting [10]). Also, in experiment [2], the Her2 level was 88% (inactive). The differential viability (reversal) in experiment [6] (H69AR cells + 2 uM doxorubicin) is -7.54% (inactive). In addition, the inhibition is 2.16% (inactive) in experiment [7] and -4.13% (inactive) in experiment [8].

As to `O=C(CCSc1nccn1Cc1ccccc1)N1CCOCC1`, the viability in experiment [1] is 107%; in experiment [3], 107% (inactive); in experiment [4] it was 103% (inactive); in experiment [5], 97% (inactive); in experiment [6] (setting [9]), 86%; in experiment [6] (setting [10]), 97%. The Her2 level in experiment [2] is 111% (inactive). Moreover, the differential viability (reversal) in experiment [6] (H69AR cells + 2 uM doxorubicin) was 11.1% (inactive). Moreover, the inhibition in experiment [7] is -6.13% (inactive); in experiment [8], -0.65% (inactive).

In the case of `COc1ccccc1OCC(=O)N1CCNC1=O`, the viability in experiment [1] was 90%; in experiment [3], 90% (inactive); in experiment [4], 84% (inactive); in experiment [5] it was 102% (inactive); in experiment [6] (setting [9]), 90%; in experiment [6] (setting [10]), 102%. In experiment [2], the Her2 level is 96.5% (inactive). In experiment [6] (H69AR cells + 2 uM doxorubicin), the differential viability (reversal) is 12.2% (inactive). For the same compound, the inhibition is -1.73% (inactive) in experiment [7] and -0.98% (inactive) in experiment [8].

In the case of `COc1ccc(C(CNC(=O)CN2C(=O)NC3(CC(C)CC(C)(C)C3)C2=O)N2CCOCC2)cc1` (stereo not given), the viability was 94.5% in experiment [1]; 94.5% (inactive) in experiment [3]; 90.4% (inactive) in experiment [4]; 90.5% (inactive) in experiment [5]; 88.7% in experiment [6] (setting [9]); 90.5% in experiment [6] (setting [10]). In addition, in experiment [2], the Her2 level was 108% (inactive). For the same compound, the differential viability (reversal) in experiment [6] (H69AR cells + 2 uM doxorubicin) was 1.81% (inactive). The inhibition was -5.73% (inactive) in experiment [7] and -2.62% (inactive) in experiment [8].

For `COc1cc(NC(=O)NC(C)(C(F)(F)F)C(F)(F)F)cc(OC)c1OC`, the viability is 138% in experiment [1]; 138% (inactive) in experiment [3]; 91.1% (inactive) in experiment [4]; 99.5% (inactive) in experiment [5]; 102% in experiment [6] (setting [9]); 99.5% in experiment [6] (setting [10]). Also, the Her2 level in experiment [2] was 106% (inactive). For the same compound, in experiment [6] (H69AR cells + 2 uM doxorubicin), the differential viability (reversal) was -2.39% (inactive). In addition, the inhibition in experiment [7] is -4.08% (inactive); in experiment [8], 11.3% (inactive).

For `CCCOc1cc(C)c(S(=O)(=O)N2CCN(C)CC2)cc1C`, the viability is 89% in experiment [1]; 89% (inactive) in experiment [3]; 104% (inactive) in experiment [4]; 95.2% (inactive) in experiment [5]; 92.9% in experiment [6] (setting [9]); 95.2% in experiment [6] (setting [10]). Besides, in experiment [2], the Her2 level is 99% (inactive). In addition, in experiment [6] (H69AR cells + 2 uM doxorubicin), the differential viability (reversal) was 2.26% (inactive). The inhibition in experiment [7] was -1.58% (inactive); in experiment [8], 5.41% (inactive).
